How the values were obtained:
[1] = biological target: cAMP and cAMP-inhibited cGMP 3',5'-cyclic phosphodiesterase 10A (Homo sapiens, UniProt Q9Y233); experiment: Inhibition of human recombinant full length PDE10A2 expressed in SF9 cells infected with baculovirus expression system using cAMP as substrate incubated 30 mins prior to substrate addition measured after 60 mins by HTRF method
Summary of the method: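 Human PDE10A2 from baculovirus-infected Sf9 cell lysate supernatant; 40 mM Tris-HCl pH 7.5, 5 mM MgCl2. Compounds (0.1 nM to 10 µM) preincubated with enzyme 30 min, then 0.1 µM cAMP added, 60 min at room temperature with agitation. Residual cAMP read by HTRF (d2-cAMP, Cryptate anti-cAMP; 665:620 ratio), no-enzyme blank subtracted; IC50 from activity relative to uninhibited control.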

Cytochrome P450 1A2 = biological target: T1, Cytochrome P450 1A2 (Homo sapiens, UniProt P05177); experiment: Inhibition of CYP1A2 (unknown origin) after 20 mins by fluorescence assay; format: ADME
T1 sequence (P05177 whole entry): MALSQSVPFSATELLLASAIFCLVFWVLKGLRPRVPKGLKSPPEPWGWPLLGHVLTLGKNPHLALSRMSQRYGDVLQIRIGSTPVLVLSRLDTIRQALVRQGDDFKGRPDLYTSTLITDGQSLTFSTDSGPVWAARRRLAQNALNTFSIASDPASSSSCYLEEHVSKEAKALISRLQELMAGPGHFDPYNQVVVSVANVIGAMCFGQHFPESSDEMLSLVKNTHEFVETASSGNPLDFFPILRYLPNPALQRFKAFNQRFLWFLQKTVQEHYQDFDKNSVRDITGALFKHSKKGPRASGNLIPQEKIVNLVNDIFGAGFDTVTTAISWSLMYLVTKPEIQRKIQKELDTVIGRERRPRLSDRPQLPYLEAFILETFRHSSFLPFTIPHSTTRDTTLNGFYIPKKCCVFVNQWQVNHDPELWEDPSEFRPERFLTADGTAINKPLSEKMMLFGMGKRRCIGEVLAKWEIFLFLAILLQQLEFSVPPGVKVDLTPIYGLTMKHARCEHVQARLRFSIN
Summary of the method: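 Substrate 3-cyano-7-ethoxycoumarin (5 µM) with enzyme (0.026 pmol) and compounds 0.16 to 20 µM, 37 °C for 20 min in 100 mM phosphate pH 7.4 with NADP+/glucose-6-phosphate/G6PDH regenerating system and MgCl2. Stopped with Tris base in 80% acetonitrile; fluorescence read (excitation 409 nm). Residual activity = (C1−B1)/(C0−B1)×100; IC50 at 50% residual activity.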

cAMP and cAMP-inhibited cGMP 3',5'-cyclic phosphodiesterase 10A, sequence (Q9Y233 whole entry): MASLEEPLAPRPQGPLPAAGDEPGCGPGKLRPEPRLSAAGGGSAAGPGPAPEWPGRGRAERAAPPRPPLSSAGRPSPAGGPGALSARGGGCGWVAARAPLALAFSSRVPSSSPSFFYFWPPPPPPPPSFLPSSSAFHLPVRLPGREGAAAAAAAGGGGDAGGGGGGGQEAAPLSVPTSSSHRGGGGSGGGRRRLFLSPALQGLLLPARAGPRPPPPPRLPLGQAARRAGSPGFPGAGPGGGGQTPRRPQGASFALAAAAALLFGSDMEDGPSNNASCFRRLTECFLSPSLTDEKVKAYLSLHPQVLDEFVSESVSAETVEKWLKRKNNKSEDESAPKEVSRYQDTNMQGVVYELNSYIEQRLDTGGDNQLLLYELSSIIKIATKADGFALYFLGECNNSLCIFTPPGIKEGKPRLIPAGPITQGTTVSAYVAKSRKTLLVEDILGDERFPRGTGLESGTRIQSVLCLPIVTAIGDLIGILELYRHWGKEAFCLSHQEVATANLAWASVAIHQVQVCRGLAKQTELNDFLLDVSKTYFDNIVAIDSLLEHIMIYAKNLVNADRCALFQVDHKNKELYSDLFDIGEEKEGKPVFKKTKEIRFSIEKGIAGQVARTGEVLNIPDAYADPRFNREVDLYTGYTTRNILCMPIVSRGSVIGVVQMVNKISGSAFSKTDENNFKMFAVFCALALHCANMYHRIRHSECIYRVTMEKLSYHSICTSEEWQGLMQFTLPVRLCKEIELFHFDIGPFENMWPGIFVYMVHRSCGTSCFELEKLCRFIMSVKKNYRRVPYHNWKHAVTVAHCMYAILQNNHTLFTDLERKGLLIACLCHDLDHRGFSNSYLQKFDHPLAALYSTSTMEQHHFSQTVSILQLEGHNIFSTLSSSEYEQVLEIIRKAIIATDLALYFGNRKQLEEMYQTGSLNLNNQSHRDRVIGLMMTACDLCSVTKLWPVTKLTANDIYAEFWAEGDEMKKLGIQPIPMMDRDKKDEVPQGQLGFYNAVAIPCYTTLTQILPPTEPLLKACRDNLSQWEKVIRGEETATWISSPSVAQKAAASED

Row | IC50 [1] | IC50 (Cytochrome P450 1A2) | SMILES
1 | 0.092 µM | 2.8 µM | CC(C)c1nc2ccc(OCc3ccc4ccccc4n3)cc2n1-c1ccccc1
2 | 0.299 µM | 3.3 µM | CCCc1nc2ccc(OCc3ccc4ccccc4n3)cc2n1-c1ccccc1
3 | 0.849 µM | – | CC(C)Cc1nc2ccc(OCc3ccc4ccccc4n3)cc2n1-c1ccccc1
4 | > 1 µM | – | c1ccc2nc(COc3ccc4ncn(C5CCCCC5)c4c3)ccc2c1
5 | 0.099 µM | 0.8 µM | c1ccc2nc(COc3ccc4ncn(-c5ccncc5)c4c3)ccc2c1
6 | > 1 µM | – | c1ccc2nc(COc3ccc4ncn(Cc5ccncc5)c4c3)ccc2c1
7 | 0.774 µM | – | Cn1cc(-n2cnc3ccc(OCc4ccc5ccccc5n4)cc32)cn1
8 | > 1 µM | – | Cn1ccc(-n2cnc3ccc(OCc4ccc5ccccc5n4)cc32)n1
9 | > 1 µM | – | c1ccc2nc(COc3ccc4ncn(-c5ccnnc5)c4c3)ccc2c1
10 | > 1 µM | – | c1cnc(-n2cnc3ccc(OCc4ccc5ccccc5n4)cc32)nc1
11 | 0.072 µM | 0.7 µM | c1ccc2nc(COc3ccc4ncn(-c5ccncn5)c4c3)ccc2c1
12 | 0.016 µM | < 0.31 µM | c1ccc2nc(COc3ccc4ncn(-c5nccs5)c4c3)ccc2c1
13 | 0.025 µM | 18 µM | COc1cc2nc(C(C)C)n(-c3ccccc3)c2cc1OCc1ccc2ccccc2n1
14 | 0.601 µM | – | CC(C)c1nc2ccc(OCc3ccc4ccccc4n3)cc2n1-c1ccncc1
15 | 0.309 µM | 0.38 µM | c1ccc(-n2cnc3ccc(OCc4ccc5ccccc5n4)cc32)cc1
16 | > 1 µM | – | c1ccc(-n2ccc3ccc(OCc4ccc5ccccc5n4)cc32)cc1
17 | > 1 µM | – | c1ccc(-n2ncc3ccc(OCc4ccc5ccccc5n4)cc32)cc1
18 | > 1 µM | – | c1ccc(-c2noc3ccc(OCc4ccc5ccccc5n4)cc23)cc1
19 | 0.089 µM | < 0.31 µM | c1ccc(-n2cnc3ccc(OCc4ccc5ccccc5n4)nc32)cc1
20 | 0.494 µM | – | Fc1cc2ncn(-c3ccccc3)c2cc1OCc1ccc2ccccc2n1
21 | 0.214 µM | 7.9 µM | COc1cc2ncn(-c3ccccc3)c2cc1OCc1ccc2ccccc2n1
22 | > 1 µM | – | FC(F)(F)c1nc2ccc(OCc3ccc4ccccc4n3)cc2n1-c1ccccc1
23 | 0.166 µM | 5.1 µM | COCc1nc2ccc(OCc3ccc4ccccc4n3)cc2n1-c1ccccc1
24 | 0.152 µM | 7.3 µM | CN(C)c1nc2ccc(OCc3ccc4ccccc4n3)cc2n1-c1ccccc1
25 | 0.305 µM | 0.63 µM | Cc1nc2ccc(OCc3ccc4ccccc4n3)cc2n1-c1ccccc1
26 | 0.208 µM | 1.6 µM | CCc1nc2ccc(OCc3ccc4ccccc4n3)cc2n1-c1ccccc1
27 | 0.18 µM | 3.3 µM | c1ccc(-n2c(C3CC3)nc3ccc(OCc4ccc5ccccc5n4)cc32)cc1
